Published values of several laboratories.
Protocols differ between the studies behind these lines.
BRD2 BD1: Bromodomain-containing protein 2, BD1 (BRD2, Homo sapiens, UniProt P25440)
PBRM1 bromodomain: Protein polybromo-1, bromodomain (PBRM1, Homo sapiens, UniProt Q86U86)
ERBB3: Receptor tyrosine-protein kinase erbB-3 (ERBB3, Homo sapiens, UniProt P21860)

SMILES | target | test | test system | setting | endpoint | result
Cc1oc2cc3oc(=O)c(C)c(C)c3cc2c1C | Aldehyde dehydrogenase, mitochondrial (ALDH2, Homo sapiens, UniProt P05091) | enzyme activity, inhibitor, absorbance | – | 10 µM | remaining activity | 20.7%
NS(=O)(=O)c1ccc(Nc2nc(-c3ccc(F)cc3)c3ccccc3n2)cc1 | Bromodomain-containing protein 2, BD2 (BRD2, Homo sapiens, UniProt P25440) | binding, competition with immobilised ligand | – | 1 µM | remaining binding | 10%
Oc1ccc(-c2nc(-c3ccncc3)c(-c3ccc(F)cc3)[nH]2)cc1 | BRD2 BD1 | thermal stability, DSF | – | 10 µM | ΔTm | 1.18 °C
CC/C=C1\CCn2c1nc(=O)c1c(Cl)cccc12 | PBRM1 bromodomain | thermal stability, DSF | – | 100 µM | ΔTm | 5.03 °C
CN(C)C1CCN(CC#Cc2nn(C3CCCC3)c3nc(NCc4ccccc4)ncc23)C1 (stereo not shown) | Tyrosine-protein kinase JAK1 (JAK1, Homo sapiens, UniProt P23458) | enzyme activity, inhibitor, FRET | – | 1 µM | inhibition | 0%
Nc1ncnc2occ(-c3ccc(NC(=O)Nc4cc(C(F)(F)F)ccc4F)cc3)c12 | ERBB3 | cell-free assay, inhibitor | – | 20 µM | remaining signal | 73%
CCC(/C=C1\CCn2c1nc(=O)c1cc(Cl)ccc12)CC | Protein polybromo-1, BD2 (PBRM1, Homo sapiens, UniProt Q86U86) | thermal stability, DSF | – | 100 µM | ΔTm | 0.47 °C
Cc1cnc(Nc2ccc(OCCN3CCCC3)cc2)nc1Nc1cccc(S(=O)(=O)NC(C)(C)C)c1 | BRD2 BD1 | thermal stability, DSF | – | 10 µM | ΔTm | 2.4 °C
CCC1=C[C@@H]2CN(C1)Cc1c([nH]c3ccccc13)[C@@](C(=O)OC)(c1cc3c(cc1OC)N(C)[C@H]1[C@@](O)(C(=O)OC)[C@H](OC(C)=O)[C@]4(CC)C=CCN5CC[C@]31[C@@H]54)C2 | Organic cation/carnitine transporter 2 (SLC22A5, Homo sapiens, UniProt O76082) | transporter uptake, inhibitor | HEK293 | 100 µM | remaining activity | 15.3%
CCC(/C=C1\CCCn2c1nc(=O)c1c(Cl)cccc12)CC | PBRM1 bromodomain | thermal stability, DSF | – | 100 µM | ΔTm | 5.82 °C
Cc1ccc(NC(=O)c2ccc(C)c(C(F)(F)F)c2)cc1C#Cc1nn(C2CCC(O)CC2)c2ncnc(N)c12 (stereo not shown) | Tyrosine-protein kinase ABL1 (Abl1, Mus musculus, UniProt P00520) | cell-free assay | – | 10 µM | remaining signal | -2%
C[S+]([O-])c1ccc(-c2nc(-c3ccncc3)c(-c3ccc(F)cc3)[nH]2)cc1 (stereo not shown) | Protein polybromo-1, BD1 (PBRM1, Homo sapiens, UniProt Q86U86) | thermal stability, DSF | – | 10 µM | ΔTm | 0.28 °C
Cc1ccc(C(=O)Nc2ccc(CN3CCN(C)CC3)c(C(F)(F)F)c2)cc1C#Cc1cnc2cccnn12 | ERBB3 | enzyme activity, inhibitor | – | 23.5 nM | remaining activity | 82%
CC(C)(C)C/C=C1\CCn2c1nc(=O)c1c(Cl)cccc12 | PBRM1 bromodomain | thermal stability, DSF | – | 100 µM | ΔTm | 7.06 °C
O=C(O)c1cccc(NC(c2ccccc2)c2ccc3ccccc3c2O)c1 (stereo not shown) | CAAX prenyl protease 2 (Homo sapiens, UniProt Q9Y256) | enzyme activity, inhibitor | – | 10 µM | remaining activity | < 40%
CCC(/C=C1\CCn2c1nc(=O)c1c(Cl)cccc12)CC | PBRM1 bromodomain | thermal stability, DSF | – | 100 µM | ΔTm | 10.3 °C
CCCCCCN1CCCn2c1nc1c2c(=O)n(C)c(=O)n1C | Adenosine receptor A2b (ADORA2B, Homo sapiens, UniProt P29275) | ligand displacement, radioligand | – | 10 µM, cell membranes | inhibition | 9%
CCC(/C=C1\CCn2c1nc(=O)c1ccc(O)cc12)CC | PBRM1 bromodomain | thermal stability, DSF | – | 100 µM | ΔTm | -0.42 °C
Cc1cc2c(cc1N1C(=O)c3cccc4c(Cl)ccc(c34)C1=O)n(C)c(=O)n2C | BRD2 BD1 | thermal stability, DSF | – | 10 µM | ΔTm | 0.3 °C
